From PubChem
A selection: hits, their analogues and other compounds. The true share with any hit is near 2.2%.
PfG6PD inh = PfG6PD (Plasmodium falciparum) enzyme inhibition. PfGluPho enzyme, NADPH resazurin-diaphorase fluorescence. inhibition, % at 20 µM. 350,000 compounds, 0.78% hits;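 active = inhibition reaching at least a set limit at 20 µM in the primary screen, cut at about 59% in these data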;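 also: 0% = DMSO wells with substrate and 100% = DMSO wells lacking glucose-6-phosphate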
HKDC1 inhibitor = blocks human hexokinase HKDC1 activity. inhibition, % at 20 µM. recombinant HKDC1, G6PDH/diaphorase resazurin coupled fluorescence. Q2TB90. 340,000 compounds, 0.16% hits;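 active = inhibition above about 35% when tested at 20 µM, limit read from the data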;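 also: plate controls were DMSO wells with enzyme for no effect and DMSO wells lacking enzyme for full effect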
Target sequence (Q2TB90 whole entry, looked up): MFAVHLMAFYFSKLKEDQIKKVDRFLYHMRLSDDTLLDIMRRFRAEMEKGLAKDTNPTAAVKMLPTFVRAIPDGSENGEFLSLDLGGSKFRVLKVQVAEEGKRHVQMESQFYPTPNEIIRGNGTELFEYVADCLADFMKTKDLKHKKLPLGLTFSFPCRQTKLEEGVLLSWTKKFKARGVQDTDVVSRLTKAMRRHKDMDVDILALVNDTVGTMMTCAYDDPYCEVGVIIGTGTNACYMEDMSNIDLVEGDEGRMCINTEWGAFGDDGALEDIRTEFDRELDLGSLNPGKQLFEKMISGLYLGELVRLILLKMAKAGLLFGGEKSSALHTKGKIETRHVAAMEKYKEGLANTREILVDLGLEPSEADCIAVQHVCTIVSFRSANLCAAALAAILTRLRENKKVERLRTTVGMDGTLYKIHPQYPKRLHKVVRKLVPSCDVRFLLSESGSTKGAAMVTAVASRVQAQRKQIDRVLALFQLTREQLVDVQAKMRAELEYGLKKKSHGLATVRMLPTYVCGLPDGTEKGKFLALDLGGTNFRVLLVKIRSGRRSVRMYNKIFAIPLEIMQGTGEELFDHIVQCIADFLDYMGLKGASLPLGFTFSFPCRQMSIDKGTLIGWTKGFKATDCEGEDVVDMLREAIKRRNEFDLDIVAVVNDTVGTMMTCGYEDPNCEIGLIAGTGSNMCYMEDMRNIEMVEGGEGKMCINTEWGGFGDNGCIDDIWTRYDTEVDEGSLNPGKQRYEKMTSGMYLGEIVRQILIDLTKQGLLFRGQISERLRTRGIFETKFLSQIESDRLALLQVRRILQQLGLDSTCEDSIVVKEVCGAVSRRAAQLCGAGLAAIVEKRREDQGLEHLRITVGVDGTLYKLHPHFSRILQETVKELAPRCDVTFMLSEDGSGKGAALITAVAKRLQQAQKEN
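Incubation: 90 min at room temperature in dark / Material: recombinant HKDC1 (HK5) hexokinase enzyme, produced in-house / Quantity: enzyme 5 µg/mL final / Compound: one dose of 20 µM, 1% DMSO / Reagent: glucose and ATP substrates / Buffer or medium: Tris pH 8.0 buffer with MgCl2, Tween-20, BSA, BME / Technique: resorufin fluorescence at 613 nm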
Exocytosis inh = lytic granule exocytosis inhibition. AID 651702. TALL-104 LAMP-1 surface exposure, flow cytometry; cells stimulated with thapsigargin and PMA. 360,000 compounds, 0.66% hits. inhibition, % at 10 µM;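 active = inhibition above about 55%, limit read from the data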
ABHD5-PLIN5 inh = ABHD5-PLIN5 protein interaction inhibition; 360,000 compounds, 0.78% hits; inhibition, % at 4 µM; Split G. princeps luciferase complementation, luminescence, 4 h;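 active = inhibition above the mean inhibition across every tested compound plus 3 SD, cut at about 22% in these data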;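 also: 0% = DMSO only wells and the 100% control is not disclosed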
PfGluPho conf = confirmation of Plasmodium falciparum G6PD inhibitors; shares compounds with PfG6PD inh; recombinant PfGluPho, NADPH-diaphorase-resazurin fluorescence; inhibition, % at 20 µM; 2,400 compounds, 34% hits; AID 504753;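 active = inhibition of at least 50% at 20 µM in any single replicate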;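 also: 0% = DMSO with substrate and 100% = DMSO lacking glucose-6-phosphate substrate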
Diaphorase 10uM = counter-screen for P. falciparum G6PD inhibitors: diaphorase inhibitors, oxidizers; diaphorase-coupled resazurin reduction, fluorescence, NADPH 10 uM; inhibition, % at 20 µM; shares compounds with PfG6PD inh; 820 compounds, 39% hits;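 active = average inhibition reaching 50% or more with the compound at 20 µM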;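 also: resorufin red fluorescence formed as diaphorase reduces resazurin using NADPH; 0% = DMSO with enzyme and 100% = DMSO without enzyme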
Diaphorase 30uM = diaphorase inhibition or oxidation at 30 uM NADPH | AID 504863 | 820 compounds, 29% hits | Diaphorase/resazurin coupled assay, resorufin fluorescence | inhibition, % at 20 µM | shares compounds with PfG6PD inh;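 active = inhibition averaging 50% or more, tested at 20 µM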;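 also: 0% = DMSO with enzyme and 100% = DMSO wells lacking diaphorase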
* hit, by the source's call; nt = not tested or not shown.

SMILES	PfG6PD inh	HKDC1 inhibitor	Exocytosis inh	ABHD5-PLIN5 inh	PfGluPho conf	others
CCOC(=O)c1cnc2ccc(OCC)cc2c1N1CCN(c2ccccc2OC)CC1	27	4	0	5	nt
O=C1/C(=N\S(=O)(=O)c2cccs2)C([n+]2cccc(Cc3ccccc3)c2)=C([O-])c2ccccc21	63*	6	12	1	26
CCC1(c2ccc(F)cc2)NC(=O)N(CC(=O)Nc2cc(S(=O)(=O)N(C)C)ccc2Cl)C1=O (configuration not stated)	7	-1	-5	2	nt
O=C(NCCn1cc(SCc2ccc(F)cc2)c2ccccc21)c1ccccc1F	77*	1	14	-9	-13
O=c1[nH]c(CN2CCN(c3ccc(O)cc3)CC2)nc2scc(-c3ccc(Cl)cc3)c12	78*	19	8	7	22
COc1ccc(C(=O)/C=C/C(=O)N(Cc2ccc3c(c2)OCO3)C(C(=O)NC2CCCCC2)c2ccncc2)c(O)c1 (configuration not stated)	7	-2	-4	3	nt
COc1ccc(CCNC(=O)CCCn2c(=S)[nH]c3ccsc3c2=O)cc1OC	17	nt	0	-3	nt
O=C(COc1ccc(Cl)cc1Br)OCC(=O)c1ccc[nH]1	8	-3	2	7	nt
O=C(Nc1ccc(N2CCOCC2)c(Cl)c1)c1ccc(Br)o1	82*	3	-1	3	37
Cc1c(C(=O)Nc2ccncc2)sc2nc(-c3ccc(F)cc3)cn12	84*	8	-17	-3	10
COc1ccccc1NS(=O)(=O)c1cc(N)ccc1N1CCCC1	70*	-2	-22	-15	22
CCCCCCn1c(=O)n2n(c1=O)[C@@H]1CN(S(=O)(=O)c3ccc(C)cc3)C[C@]1(O)[C@@H](OC(=O)NCc1ccccc1)C2	67*	nt	9	-9	-15
COC(=O)C1(Cc2ccc3c(c2)CCC3)Cc2ccc3c(c2C1=O)CCC3 (configuration not stated)	15	3	-8	8	nt
CCOc1ccc(Cl)cc1/C=N/NC(N)=O	79*	4	-8	4	53*	Diaphorase 10uM=47;Diaphorase 30uM=38
CCCCOc1ccc(C(=O)OCC(=O)NC2CCCC2)cc1	7	-1	14	-2	nt
C/C(Cn1nnc([N+](=O)[O-])n1)=N\NC(=O)c1ccccc1	63*	9	-1	-2	60*	Diaphorase 10uM=11;Diaphorase 30uM=14
COc1ccc(N2CCN(CC(=O)Nc3nc(C)cs3)CC2)cc1	-18	2	2	8	nt
Cc1ccc2c(c1)Sc1ccccc1CC2=O	-18	-1	1	-8	nt
Cc1ccc(NC(=O)C2CCCN2C(=O)OCc2ccccc2)cc1F (configuration not stated)	-14	0	-2	-6	nt
Cc1ccc(-c2nnc(SCC(=O)Nc3cccnc3Cl)n2N)cc1	-10	-8	8	-4	nt
NS(=O)(=O)c1ccc(Nc2nc(-c3ccc(F)cc3)cs2)cc1	16	15	6	4	nt
COc1ccc2[nH]c(=O)c(CNc3cccc(C)c3)cc2c1	69*	20	6	0	-2
O=C1C=C(O)c2[nH]c(=O)ccc2C1=O	69*	22	-9	-14	30
O=C(CN1CCN(c2ccc(O)cc2)CC1)Nc1ccccc1C(=O)NCCc1ccccc1	70*	5	-2	8	34
NC(=O)c1ccc(Oc2cccc3cccnc23)c([N+](=O)[O-])c1	19	9	-1	3	nt
SMILES	PfG6PD inh	HKDC1 inhibitor	Exocytosis inh	ABHD5-PLIN5 inh	PfGluPho conf	others
Cc1cccc(NC(=S)NCCc2ccccc2)n1	70*	-2	-6	-3	24
CCCCN(C=O)c1c(CC)nc2ccc(C(=O)N3CCN(c4ccccc4)CC3)cn12	nt	nt	-5	3	nt
O=[N+]([O-])c1ccc(C(O)CN2CCN(c3ccccc3)CC2)cc1 (configuration not stated)	-12	-3	10	6	nt
COc1ccc(NCc2cc(=O)oc3cc(NC(C)=O)ccc23)cc1	13	-1	9	2	nt
O=C(Nc1nc2c(s1)CCCC2)c1ccc(N2C(=O)CCC2=O)cc1	6	5	-1	6	nt
Cc1ccc(C)c(OCc2cc(C(=O)N3CC[C@@H]4CCCC[C@H]4C3)no2)c1	15	0	-5	-7	nt
C=CCN(C(=O)c1csnn1)C(C(=O)NCc1ccc(F)cc1)c1cccs1 (configuration not stated)	-3	2	4	-11	nt
COCCOC(=O)c1c(C)n(C)c2ccc(OC(=O)c3c(OC)cccc3OC)cc12	59*	-1	-7	-3	26
COC(=O)[C@@H](c1ccccc1)N(C)S(=O)(=O)c1cccc(S(=O)(=O)N(C)[C@@H](C(=O)OC)c2ccccc2)c1	-1	8	-4	1	nt
Cc1ccc(-c2cc(-c3ccccc3)c(C#N)c(N)n2)o1	83*	12	-1	5	-6
O=C1C=C(c2cccc(Br)c2)C[C@@H](c2ccc3c(c2)OCO3)C1	3	0	2	1	nt
Cc1ccc(C(=O)Nc2nnc(S(=O)(=O)N3CCC(C)CC3)s2)cc1	84*	0	-8	-1	50*	Diaphorase 10uM=33;Diaphorase 30uM=38
Cc1ccc(-n2nnnc2-c2ccccc2Br)cc1	62*	1	17	1	22
O=C(/C=C/c1ccccc1)Nc1scc(-c2ccccc2)c1C(=O)O	61*	2	-2	6	26
OCc1ccccc1SSc1ccccc1CO	67*	-1	34	48*	54*	Diaphorase 10uM=-19;Diaphorase 30uM=14
CC(C)(C)OC(=O)C[C@H]1C/C=C\C[C@H](CC(=O)N[C@H](CO)Cc2ccccc2)C(=O)N[C@@H](Cc2ccccc2)COC1=O	2	0	8	-3	nt
CCn1c(SCC(=O)Nc2ccccc2Br)nnc1-c1cnccn1	40	-6	-4	-6	nt
O=C(c1ccccc1)C(Nc1cccc([N+](=O)[O-])c1)c1ccccc1 (configuration not stated)	15	5	-7	4	nt
Cc1cc2[nH]c(=O)c(=O)[nH]c2cc1S(=O)(=O)Nc1cccc(Cl)c1	-19	6	5	10	nt
CN(C(=O)c1sc2nc(N3CCCC3)c3c(c2c1N)CC(C)(C)OC3)c1ccccc1	66*	3	0	-11	-3
Cc1ccc(OCC(=O)OCC(=O)c2cccc([N+](=O)[O-])c2)cc1C	-15	-3	0	4	nt
S=c1[nH]nc(-c2ccc3ccccc3n2)n1-c1ccccc1Cl	63*	1	-1	-5	48
CC(CNC(=O)c1ccc(OC2CCN(Cc3ccccn3)CC2)cc1)c1ccccc1 (configuration not stated)	nt	nt	0	-2	nt
Cc1ccc(C(=O)Nc2nnc(S(=O)(=O)N3CCOCC3)s2)cc1	101*	-4	7	-7	62*	Diaphorase 10uM=52*;Diaphorase 30uM=51*
